Screening data as filed in PubChem BioAssay.
Arrestin-AP2 inh – inhibitors of human beta-arrestin and AP2 interaction; FITC-arrestin peptide / GST-AP2 beads, flow cytometry; AP2 beta2 appendage carries R879A mutation; inhibition, % at 10 µM; 0.31% of 340,000 active;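 active = inhibition above a set limit, near 3 SD of compounds lacking own fluorescence, cut at about 54% in these data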
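Material – AP2 appendage R879A on GSH beads · Buffer or medium – PBS with 0.05% Tween 20 and 0.1% BSA · Probe or stimulus – fluorescein-tagged arrestin peptide at 50 nM final · Incubation – compound with beads 12 min RT, then probe 1 h RT · Detection – high-throughput flow cytometry of beads, ex 488, em 535 nm · Evaluation – percent response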
SENP1 FRET inh – inhibitors of human SENP1 SUMO protease catalytic domain; recombinant SENP1 catalytic domain, CyPet-SUMO1-YPet FRET cleavage; inhibition, % at 10 µM; 0.21% of 360,000 active; AID 624204;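 active = inhibition at least 30% at 10 µM, raw YFP signal under a set limit, fluorescence ratio 0.5 to 1.5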
Target sequence (Q9P0U3 419-644 limits assumed): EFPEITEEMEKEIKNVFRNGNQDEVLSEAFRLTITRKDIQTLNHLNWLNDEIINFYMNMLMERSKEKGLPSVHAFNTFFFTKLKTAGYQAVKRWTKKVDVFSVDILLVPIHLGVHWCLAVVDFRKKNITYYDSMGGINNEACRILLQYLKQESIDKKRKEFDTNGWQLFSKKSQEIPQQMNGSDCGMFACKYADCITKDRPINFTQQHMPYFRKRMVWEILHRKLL
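Assay system – human recombinant His6-tagged SENP1 catalytic domain enzyme · Input – SENP1 enzyme, 20 pM final · Buffer or medium – Tris pH 8 buffer plus EDTA, NaCl, BME, BSA, NP40, catalase · Schedule – 50 min reaction at room temperature · Technique – FRET read of cyan and yellow fluorescence · Control set – no-enzyme wells low, DMSO-plus-enzyme wells high control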
Cardio protect – protects H9c2 cardiomyocytes from peroxide injury; 0.63% of 360,000 active; protection from H2O2 cell death, % at 20 µM; H2O2 injury protection, ATPLite, 2 h;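 active = compounds giving at least 50% protection of heart cells from peroxide-induced death in the single-dose screen, raw or plate-pattern-corrected value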
GRIN3A LBD mod – modulators (binders) of human NR3A ligand-binding domain. NR3A LBD differential scanning fluorimetry, Tm shift; 0% = protein alone, 100% = glycine-bound protein. Tm shift relative to glycine control, % at 25 µM. 2.5% of 340,000 active;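 active = melting temperature shift of at least 10% of the positive control shift, at one fixed dose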
hiPSC survival – hiPSC single-cell survival enhancement; 0.044% of 360,000 active; AID 602274; survival enhancement, % at 20 µM; ATPlite luminescence; 100% = ROCK inhibitor wells, 0% = DMSO; in the data active = survival enhancement above about 18%;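 note: cells exposed to compounds for 16 hours before the ATP read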
FAS TE block – FAS thioesterase (human) inhibition; P49327; recombinant FAS-TE, OMFH fluorogenic substrate, fluorescence endpoint; inhibition, % at 15 µM; 0.67% of 360,000 active; AID 602261;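 active = compounds whose normalised, plate-corrected inhibition of enzyme fluorescence in the single-dose primary screen is 50% or more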
Numbers stand for hits. The list is not random: actives were taken first. Their share in the collection is about 4%.

Results for NC(=O)CSc1nnc(-c2ccc(S(=O)(=O)N3CCCC3)cc2)n1Cc1ccco1 ?
Arrestin-AP2 inh: inactive; SENP1 FRET inh: inactive; Cardio protect: inactive; GRIN3A LBD mod: 11; hiPSC survival: inactive; FAS TE block: inactive

Results for COc1c(O)ccc(/C=C(\C#N)c2nc3ccccc3[nH]2)c1[N+](=O)[O-] ?
Arrestin-AP2 inh: inactive; SENP1 FRET inh: inactive; Cardio protect: inactive; GRIN3A LBD mod: 23; hiPSC survival: inactive; FAS TE block: inactive

What do the screens show for `CCCCNC(=O)c1sc(=S)n2c1[nH]c(=O)c1ccc(C(=O)NCCc3ccc(OC)c(OC)c3)cc12`?
Arrestin-AP2 inh: inactive; SENP1 FRET inh: 45; Cardio protect: inactive; GRIN3A LBD mod: inactive; hiPSC survival: inactive; FAS TE block: inactive

Results for C[C@H](CO)N1C[C@H](C)[C@@H](CN(C)Cc2ccc(C(=O)O)cc2)Oc2ncc(-c3ccc(C(=O)N(C)C)cc3)cc2C1=O ?
SENP1 FRET inh: inactive; Cardio protect: inactive; hiPSC survival: inactive; FAS TE block: inactive

Results for O=C(Nc1cc(S(=O)(=O)Nc2ccccc2Cl)ccc1O)c1ccc(F)cc1F ?
Arrestin-AP2 inh: inactive; SENP1 FRET inh: inactive; Cardio protect: inactive; GRIN3A LBD mod: inactive; hiPSC survival: inactive; FAS TE block: inactive

How did O=C(C[C@H]1C[C@H](C(=O)N2CCOCC2)[C@@]2(CCC3CCCC3)c3[nH]c4cc(-c5ccco5)ccc4c3CCN2C1=O)NCC12CC3CC(CC(C3)C1)C2 do in these assays?
Arrestin-AP2 inh: inactive; SENP1 FRET inh: inactive; Cardio protect: inactive; GRIN3A LBD mod: inactive; hiPSC survival: inactive; FAS TE block: inactive
